# Results from ChEMBL document CHEMBL1145795, “Design, synthesis, and evaluation of analogues of 3,3,3-trifluoro-2-hydroxy-2-phenyl-propionamide as orally available general anesthetics” (J Med Chem, 2003).
# The source made the active and inactive calls. The calls are words filed in the database; no cut-off is given here.
# Experiments:
# [1] = target: T1, Sodium channel protein type 4 subunit alpha (Homo sapiens, UniProt P35499); assay: Inhibition of sodium channels through phasic blockade; assay type: functional
# [2] = target: T1, Sodium channel protein type 4 subunit alpha; assay: Inhibition of sodium channels through tonic blockade; assay type: functional
# Rattus norvegicus [3] = assay: Compound was tested for minimum alveolar concentration in rat at dose 60 mg/kg administered intraperitoneally; assay type: functional; conditions: route intraperitoneal
# Outline: (§1)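 Rats were isoflurane-induced, intubated and ventilated, with femoral arterial and venous lines and normothermia. Baseline MAC was taken by tail clamp for 1 min, stepping isoflurane by 0.1% with 12–15 min equilibration. MAC was the midpoint between movement and no movement. The compound (60 mg/kg) was sonicated in 3 mL peanut oil and given ip. MAC was redetermined at 30 min and 1 h. Blood pressure was recorded; values are given as mean ± SEM.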
# Rattus norvegicus [4] = assay: Compound was tested for blood pressure in rat at dose 60 mg/kg administered intraperitoneally; assay type: functional; conditions: route intraperitoneal; outline: as §1
# Mus musculus [5] = assay: Compound was tested for anticonvulsant activity against maximal electroshock at dose 30 mg/kg in time 4 hr in mice administered subcutaneously; assay type: functional; conditions: route subcutaneous
# Outline: (§2)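 Run by the NINDS ADD program in mice, challenged with maximal electroshock or subcutaneous metrazol at 0.5 h and 4 h after dosing. Protection is scored per animal (e.g. […], 5 for scMet at 100 mg/kg).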
# Rattus norvegicus [6] = assay: Compound was tested for anticonvulsant activity by measuring the therapeutic index by subcutaneous metrazole in rat; assay type: functional
# Outline: (§3)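 NINDS ADD Phase II quantification with oral dosing. […] Therapeutic index is rotarod TD50 divided by the MES or scMET ED50.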
# Rattus norvegicus [7] = organism: Rattus norvegicus; assay: Compound was tested for anticonvulsant activity against maximal electroshock in rat; assay type: functional; outline: as §3
# Mus musculus [8] = assay: Compound was tested for anticonvulsant activity using rotarod method at dose 300 mg/kg in time 0.5 hr in mice administered subcutaneously; assay type: functional; conditions: route subcutaneous
# Outline: (§4)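 NINDS ADD rotarod neurotoxicity screen in mice at 0.5 h and 4 h post-dose. The score is inability to grasp the rotating rod; loss of righting reflex after falling was also noted.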
# Mus musculus [9] = assay: Compound was tested for anticonvulsant activity against maximal electroshock at dose 300 mg/kg in time 0.5 hr in mice administered subcutaneously; assay type: functional; conditions: route subcutaneous; outline: as §2
# Mus musculus [10] = assay: Compound was tested for anticonvulsant activity against subcutaneous metrazole at dose 100 mg/kg in time 4 hr in mice administered subcutaneously; assay type: functional; outline: as §2
# Mus musculus [11] = assay: Compound was tested for anticonvulsant activity against subcutaneous metrazole at dose 300 mg/kg in time 0.5 hr in mice administered subcutaneously; assay type: functional; outline: as §2
# Mus musculus [12] = assay: Compound was tested for anticonvulsant activity against subcutaneous metrazole at dose 300 mg/kg in time 4 hr in mice administered subcutaneously; assay type: functional; outline: as §2
# Rattus norvegicus [13] = assay: Compound was tested for isoflurane minimum alveolar concentration in rat at dose 60 mg/kg administered intraperitoneally; assay type: functional; conditions: route intraperitoneal; outline: as §1
# Mus musculus [14] = assay: Compound was tested for anticonvulsant activity against subcutaneous metrazole at dose 30 mg/kg in time 0.5 hr in mice administered subcutaneously; assay type: functional; outline: as §2
# HEK293 [15] = assay: Effect on HEK293 cells co-expressing voltage-gated Na+ channel rNav 1.3 and beta-3 at 10 uM; NE=No effect; assay type: functional, cell-based
# Outline: (§5)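 rNaV1.3 coexpressed with β3 in HEK293 cells (and Xenopus oocytes), exposed to 10 µM or 100 µM and assessed for Na+ channel block.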
# [16] = target: Protein kinase C (PKC) (Homo sapiens) (UniProt O94806+P41743+P17252+P05129+Q05655+P05771+Q05513+Q02156+P24723+Q15139+Q04759); assay: Inhibition of protein kinase C at 100 uM; NE=no effect; assay type: protein assay
# HEK293 [17] = assay: Inhibition of rat TASK-1 and TASK-3-leak K+ channels expressed in HEK293 cells at 100 uM; NE denotes no effects; assay type: functional, cell-based
# HEK293 [18] = assay: Effect on HEK293 cells co-expressing voltage-gated Na+ channel rNav 1.3 and beta-3 at 100 uM; NE=No effect; assay type: functional, cell-based; outline: as §5
# Rattus norvegicus [19] = organism: Rattus norvegicus; assay: Compound was tested for anticonvulsant activity using rotarod method in rat; assay type: functional; outline: as §3
# Mus musculus [20] = assay: Compound was tested for anticonvulsant activity against maximal electroshock at dose 100 mg/kg in time 0.5 hr in mice administered subcutaneously; assay type: functional; conditions: route subcutaneous; outline: as §2
# [21] = target: Gamma-aminobutyric acid receptor subunit gamma-1 (Rattus norvegicus) (UniProt P23574); assay: Enhanced 10 uM GABA-A receptor currents in rat hippocampal neurons; NE=no effect; assay type: functional, tissue-based; conditions: Hippocampus
# Outline: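 Peak current is expressed as percent of the GABA-alone control. Concentration–response was fitted to a four-parameter logistic; values are given as mean ± SEM.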
# Mus musculus [22] = assay: Compound was tested for anticonvulsant activity against subcutaneous metrazole at dose 30 mg/kg in time 4 hr in mice administered subcutaneously; assay type: functional; outline: as §2
# Mus musculus [23] = assay: Compound was tested for anticonvulsant activity against subcutaneous metrazole at dose 100 mg/kg in time 0.5 hr in mice administered subcutaneously; assay type: functional; outline: as §2
# Mus musculus [24] = assay: Compound was tested for anticonvulsant activity using rotarod method at dose 100 mg/kg in time 4 hr in mice administered subcutaneously; assay type: functional; conditions: route subcutaneous; outline: as §4
# Rattus norvegicus [25] = organism: Rattus norvegicus; assay: Compound was tested for anticonvulsant activity by measuring the therapeutic index by maximal electroshock in rat; assay type: functional; outline: as §3
# Mus musculus [26] = assay: Compound was tested for anticonvulsant activity against maximal electroshock at dose 300 mg/kg in time 4 hr in mice administered subcutaneously; assay type: functional; conditions: route subcutaneous; outline: as §2
# Rattus norvegicus [27] = assay: Compound was tested for anticonvulsant activity against subcutaneous metrazole in rat; assay type: functional; conditions: sc; outline: as §3
# Mus musculus [28] = assay: Compound was tested for anticonvulsant activity against maximal electroshock at dose 100 mg/kg in time 4 hr in mice administered subcutaneously; assay type: functional; conditions: route subcutaneous; outline: as §2
# Mus musculus [29] = assay: Compound was tested for anticonvulsant activity against maximal electroshock at dose 30 mg/kg in time 0.5 hr in mice administered subcutaneously; assay type: functional; conditions: route subcutaneous; outline: as §2
# Mus musculus [30] = assay: Compound was tested for anticonvulsant activity using rotarod method at dose 100 mg/kg in time 0.5 hr in mice administered subcutaneously; assay type: functional; conditions: route subcutaneous; outline: as §4
# Mus musculus [31] = assay: Compound was tested for anticonvulsant activity using rotarod method at dose 300 mg/kg in time 4 hr in mice administered subcutaneously; assay type: functional; conditions: route subcutaneous; outline: as §4
# T1 sequence (P35499 whole entry): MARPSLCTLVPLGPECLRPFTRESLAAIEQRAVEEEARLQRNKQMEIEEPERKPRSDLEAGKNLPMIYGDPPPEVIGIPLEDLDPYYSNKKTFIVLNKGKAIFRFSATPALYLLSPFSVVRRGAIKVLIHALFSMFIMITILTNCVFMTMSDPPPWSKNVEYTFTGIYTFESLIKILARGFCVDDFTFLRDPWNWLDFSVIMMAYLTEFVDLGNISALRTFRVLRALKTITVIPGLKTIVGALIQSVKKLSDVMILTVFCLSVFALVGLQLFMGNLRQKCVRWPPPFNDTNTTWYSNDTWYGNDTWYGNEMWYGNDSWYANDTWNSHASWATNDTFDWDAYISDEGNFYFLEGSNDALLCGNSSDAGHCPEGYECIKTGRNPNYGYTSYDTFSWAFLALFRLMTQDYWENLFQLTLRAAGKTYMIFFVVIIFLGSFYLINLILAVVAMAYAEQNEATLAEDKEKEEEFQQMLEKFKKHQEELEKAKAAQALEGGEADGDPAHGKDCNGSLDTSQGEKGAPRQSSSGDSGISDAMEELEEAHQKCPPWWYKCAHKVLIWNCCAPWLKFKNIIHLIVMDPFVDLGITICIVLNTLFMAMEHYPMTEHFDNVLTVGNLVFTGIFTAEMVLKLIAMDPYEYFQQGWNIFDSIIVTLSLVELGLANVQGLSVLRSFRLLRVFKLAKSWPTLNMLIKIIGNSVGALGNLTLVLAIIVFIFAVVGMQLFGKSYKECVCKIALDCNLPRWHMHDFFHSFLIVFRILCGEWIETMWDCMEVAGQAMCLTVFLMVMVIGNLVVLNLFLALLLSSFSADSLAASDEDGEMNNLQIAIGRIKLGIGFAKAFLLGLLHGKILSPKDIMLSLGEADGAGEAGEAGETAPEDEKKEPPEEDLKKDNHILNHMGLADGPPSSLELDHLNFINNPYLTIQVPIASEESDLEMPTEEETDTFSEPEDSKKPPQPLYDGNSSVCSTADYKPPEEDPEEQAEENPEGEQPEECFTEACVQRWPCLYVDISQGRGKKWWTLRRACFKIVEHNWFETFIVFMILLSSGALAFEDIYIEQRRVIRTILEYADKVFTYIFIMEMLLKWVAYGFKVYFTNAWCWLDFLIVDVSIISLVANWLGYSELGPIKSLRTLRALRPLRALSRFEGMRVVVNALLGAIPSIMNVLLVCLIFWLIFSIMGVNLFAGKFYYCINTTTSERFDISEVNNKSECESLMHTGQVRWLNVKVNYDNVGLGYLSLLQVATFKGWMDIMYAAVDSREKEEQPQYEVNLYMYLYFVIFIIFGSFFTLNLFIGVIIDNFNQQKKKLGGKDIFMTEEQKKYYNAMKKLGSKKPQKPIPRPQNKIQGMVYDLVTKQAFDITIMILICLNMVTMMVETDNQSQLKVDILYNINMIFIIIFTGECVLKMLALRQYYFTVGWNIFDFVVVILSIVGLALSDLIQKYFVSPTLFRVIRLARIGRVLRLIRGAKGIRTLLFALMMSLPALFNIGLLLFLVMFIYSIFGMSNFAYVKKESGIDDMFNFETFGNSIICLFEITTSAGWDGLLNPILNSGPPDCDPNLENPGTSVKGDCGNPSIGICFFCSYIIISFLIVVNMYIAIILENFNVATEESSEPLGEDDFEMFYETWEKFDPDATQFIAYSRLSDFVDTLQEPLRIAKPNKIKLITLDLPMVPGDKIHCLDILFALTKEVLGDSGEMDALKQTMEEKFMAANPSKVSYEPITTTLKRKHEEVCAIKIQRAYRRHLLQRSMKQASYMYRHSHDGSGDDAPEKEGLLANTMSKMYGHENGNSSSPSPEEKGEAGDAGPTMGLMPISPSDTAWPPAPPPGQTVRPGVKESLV
# Chain of Gamma-aminobutyric acid receptor subunit gamma-1 (Rattus norvegicus) (P23574 whole entry): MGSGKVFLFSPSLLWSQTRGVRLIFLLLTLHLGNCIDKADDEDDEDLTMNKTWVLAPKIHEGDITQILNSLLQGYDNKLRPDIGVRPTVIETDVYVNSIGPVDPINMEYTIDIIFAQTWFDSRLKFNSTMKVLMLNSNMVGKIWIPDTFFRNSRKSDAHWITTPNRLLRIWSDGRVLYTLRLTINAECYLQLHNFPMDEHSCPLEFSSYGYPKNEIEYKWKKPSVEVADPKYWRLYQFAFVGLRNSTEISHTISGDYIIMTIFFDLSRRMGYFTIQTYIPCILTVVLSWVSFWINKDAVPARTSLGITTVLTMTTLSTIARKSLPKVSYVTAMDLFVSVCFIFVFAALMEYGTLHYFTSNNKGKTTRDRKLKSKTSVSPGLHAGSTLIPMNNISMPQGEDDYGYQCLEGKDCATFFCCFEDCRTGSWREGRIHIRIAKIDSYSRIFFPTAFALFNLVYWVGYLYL
smiles,measurement,setting,value
CNC1(c2ccccc2Cl)CCCCC1=O (stereo not given) [KETAMINE],IC50,[1],2300 µM
same,IC50,[2],800 µM
O=C(O)C(O)(c1ccccc1)C(F)(F)F (stereo not given),MAC reduction,Rattus norvegicus [3],-9.1%
same,Mean blood pressure,Rattus norvegicus [4],116 mmHg
O=C1Nc2ccccc2C1(O)C(F)(F)F (stereo not given),MAC reduction,Rattus norvegicus [3],-4.3%
same,Mean blood pressure,Rattus norvegicus [4],113 mmHg
NC(=O)C(O)(CC(F)(F)F)c1ccccc1 (stereo not given),MAC reduction,Rattus norvegicus [3],-11%
same,Mean blood pressure,Rattus norvegicus [4],107 mmHg
NC(=O)C(O)(Cc1ccccc1)C(F)(F)F (stereo not given),MAC reduction,Rattus norvegicus [3],0%
same,Mean blood pressure,Rattus norvegicus [4],111 mmHg
CC(O)(C(N)=O)c1ccccc1 (stereo not given) [ATROLACTAMIDE],MAC reduction,Rattus norvegicus [3],0%
same,Mean blood pressure,Rattus norvegicus [4],127 mmHg
NC(=O)C(O)(c1ccccc1)C(F)(F)F (stereo not given),Protection,Mus musculus [5],0
same,T.I.,Rattus norvegicus [6],2.6
same,ED50,Rattus norvegicus [7],9.9 mg/kg
same,Protection,Mus musculus [8],4
same,Protection,Mus musculus [9],1
same,Protection,Mus musculus [10],0
same,MAC reduction,Rattus norvegicus [3],-34%
same,Protection,Mus musculus [11],1
same,Protection,Mus musculus [12],1
same,Volume reduction,Rattus norvegicus [13],34%
same,Protection,Mus musculus [14],0
same,Activity,HEK293 [15],inactive
same,Activity,HEK293 [15]; Xenopus sp.,inactive
same,Activity,[16],inactive
same,Mean blood pressure,Rattus norvegicus [4],119 mmHg
same,Activity,HEK293 [17],inactive
same,Activity,HEK293 [18],inactive
same,Activity,HEK293 [18]; Xenopus sp.,inactive
same,ED50,Rattus norvegicus [19],100 mg/kg
same,Protection,Mus musculus [20],3
same,Activity,[21],inactive
same,Protection,Mus musculus [22],0
same,Protection,Mus musculus [23],5
same,Protection,Mus musculus [24],2
same,T.I.,Rattus norvegicus [25],10
same,Protection,Mus musculus [26],1
same,ED50,Rattus norvegicus [27],39 mg/kg
same,Protection,Mus musculus [28],3
same,Protection,Mus musculus [29],0
same,Protection,Mus musculus [30],4
same,Protection,Mus musculus [31],2
O=C1NC(=O)C(c2ccccc2)(c2ccccc2)N1 [PHENYTOIN],ED50,Rattus norvegicus [7],9.5 mg/kg
same,ED50,Rattus norvegicus [19],66 mg/kg
same,T.I.,Rattus norvegicus [25],6.9
same,ED50,Rattus norvegicus [27],> 300 mg/kg
NC(=O)C(O)(c1ccccc1)C(F)(F)Cl (stereo not given),MAC reduction,Rattus norvegicus [3],-43%
same,Mean blood pressure,Rattus norvegicus [4],81 mmHg
CN1C(=O)C(O)(C(F)(F)F)c2ccccc21 (stereo not given),MAC reduction,Rattus norvegicus [3],-4.4%
same,Mean blood pressure,Rattus norvegicus [4],112 mmHg
NCC(O)(c1ccccc1)C(F)(F)F (stereo not given),MAC reduction,Rattus norvegicus [3],-6.5%
same,Mean blood pressure,Rattus norvegicus [4],116 mmHg
NC(=O)C(OCc1ccccc1)(c1ccccc1)C(F)(F)F (stereo not given),MAC reduction,Rattus norvegicus [3],-4.4%
same,Mean blood pressure,Rattus norvegicus [4],121 mmHg
